# Measurements pooled from the literature.
# Target: Serine/threonine-protein kinase 16 (STK16, Homo sapiens, UniProt O75716)
Structure (SMILES),assay,conditions,quantity,value
COc1cc(Nc2ncc(F)c(Nc3ccc4c(n3)NC(=O)C(C)(C)O4)n2)cc(OC)c1OC,"binding, competition with immobilised ligand",10 µM,inhibition,100%
Cn1cc(-c2cccc(N3CCc4c(sc5c4CC(C)(C)C5)C3=O)c2CO)cc(Nc2ccncn2)c1=O,"enzyme activity, inhibitor",1 µM,inhibition,-3%
O=c1[nH]c2ccccc2n1C1CCN(Cc2ccc(-c3[nH]c4cc5ncnc5cc4nc3-c3ccccc3)cc2)CC1,cell-free assay,0.5 µM,remaining signal,99.5%
Cn1cncc1[C@@](O)(COc1ccc(C#N)cc1-c1ccc(OC(F)(F)F)cc1)c1ccc(C#N)cc1,"cell-free assay, competition with immobilised ligand",1 µM,remaining binding,99%
CC(C)(C)c1cc(C=C(C#N)C#N)cc(Br)c1O,"enzyme activity, inhibitor",0.5 µM,remaining activity,99.2%
Cn1cc(-c2cc(F)cc(N3CCn4c(cc5c4CCCC5)C3=O)c2CO)cc(Nc2ccc(N3CCN(C4COC4)CC3)cn2)c1=O,"enzyme activity, inhibitor",0.1 µM,inhibition,10%
Nc1ncc(-c2nc(N3CCOCC3)nc(N3CCOCC3)n2)c(C(F)F)n1,"binding, competition with immobilised ligand",10 µM,remaining binding,56%
Cc1nn(C)cc1-c1nc2c(N3CCN(Cc4ccc(Cl)cc4)CC3)c(Cl)cnc2[nH]1,"binding, competition with immobilised ligand",1 µM,remaining binding,18%
COc1ncccc1-c1cnn2ccc(N3CCN(C(=O)OC(C)C)CC3)nc12,"binding, competition with immobilised ligand",1 µM,remaining binding,55%
